From ChEMBL document CHEMBL1144684, “Evaluation of a series of naphthamides as potent, orally active vascular endothelial growth factor receptor-2 tyrosine kinase inhibitors” (J Med Chem, 2008)
Active and inactive are the calls of the source. The calls are words filed in the database; no cut-off is given here.

Assays:
Liver microsomes [1] = assay: Metabolic stability assessed as covalent binding in presence of NADPH in human liver microsomes at 10 uM after 1 hr; type: ADME, Microsome
Procedure, shortened: (§1)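 14C-labelled compound at 10 µM with human or rat liver microsomes (1 mg/mL) in 0.1 M potassium phosphate pH 7.4, with or without 1 mM NADPH and 1 mM glutathione, 60 min; quenched with ice-cold acetonitrile. Pellet washed with 80% methanol and ethanol/ether, solubilized, protein by BCA, radioactivity by scintillation counting.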

[2] = Cmax in VEGF-soaked disk implanted in Sprague-Dawley rat; type: ADME, organism-based; details: in vivo
Liver microsomes [3] = assay: Metabolic stability assessed as covalent binding in presence of NADPH in rat liver microsomes at 10 uM after 1 hr; type: ADME, Microsome; procedure, shortened: as §1
[4] = Mean residence time in mouse at 2 mg/kg, iv; type: ADME, organism-based; parameters: dose 2 mg/kg, route intravenous; details: in vivo
Procedure, shortened: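 Intravenous dosing of male/unspecified animals per species; vehicles: mouse 2 mg/kg in Peg 400, dog 0.5 mg/kg in DMSO, cynomolgus monkey 0.5 mg/kg in propylene glycol. Parameters from plasma concentration–time data by noncompartmental analysis.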

Calu-6 (Homo sapiens) = assay: Antitumor activity in human Calu6 cell xenografted CD1 nu/nu mouse assessed as inhibition of tumor growth at 6 mg/kg, po qd for 14 days; details: Calu-6, po, 336 h, read-out: TGI
[5] = Half life in mouse at 10 mg/kg, po; type: ADME, organism-based; parameters: dose 10 mg/kg, route oral; details: in vivo
Procedure, shortened: (§2)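 Compound given iv and po as single doses; vehicles: mouse iv PEG 400, po OraPlus; dog iv DMSO, po 1% Tween-80/2% HPMC/97% water; cynomolgus iv propylene glycol, po suspension.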

HT-29 = assay: Antitumor activity in human HT29 cell xenografted CD1 nu/nu mouse assessed as inhibition of tumor growth at 30 mg/kg, po qd for 14 days; type: functional; details: HT-29, 336 h, read-out: TGI
Procedure, shortened: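 Female CD-1 nu/nu mice, 4–8 weeks, implanted sc in hind flank with 1 × 10^7 HT29 (DMEM high glucose, 5% FBS) or Calu-6 (RPMI 1640, 10% FBS) cells; treatment began at 13–14 days (~300 mm3). Methanesulfonate salt given po qd in OraPlus for 14 days; caliper volumes twice weekly; n = 10/group; RMANOVA with Scheffé test.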

[6] = Oral bioavailability in dog at 0.5 mg/kg, po; type: ADME, organism-based, Canis lupus familiaris; details: in vivo
Procedure, shortened: (§3)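 Oral suspension dosing; vehicles: mouse 10 mg/kg in OraPlus, dog 0.5 mg/kg in 1% Tween-80/2% HPMC/97% water, cynomolgus monkey 2 mg/kg.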

[7] = target: Mast/stem cell growth factor receptor Kit (Homo sapiens) (UniProt P10721); assay: Inhibition of c-Kit
[8] = Cmax in dog at 0.5 mg/kg, po; type: ADME, organism-based, Canis lupus familiaris; parameters: dose 0.5 mg/kg, route oral; details: in vivo; procedure, shortened: as §2
[9] = Tmax in mouse at 10 mg/kg, po; type: ADME, organism-based; parameters: dose 10 mg/kg, route oral; details: in vivo; procedure, shortened: as §3

Sequence of Mast/stem cell growth factor receptor Kit (Homo sapiens) (P10721 whole entry): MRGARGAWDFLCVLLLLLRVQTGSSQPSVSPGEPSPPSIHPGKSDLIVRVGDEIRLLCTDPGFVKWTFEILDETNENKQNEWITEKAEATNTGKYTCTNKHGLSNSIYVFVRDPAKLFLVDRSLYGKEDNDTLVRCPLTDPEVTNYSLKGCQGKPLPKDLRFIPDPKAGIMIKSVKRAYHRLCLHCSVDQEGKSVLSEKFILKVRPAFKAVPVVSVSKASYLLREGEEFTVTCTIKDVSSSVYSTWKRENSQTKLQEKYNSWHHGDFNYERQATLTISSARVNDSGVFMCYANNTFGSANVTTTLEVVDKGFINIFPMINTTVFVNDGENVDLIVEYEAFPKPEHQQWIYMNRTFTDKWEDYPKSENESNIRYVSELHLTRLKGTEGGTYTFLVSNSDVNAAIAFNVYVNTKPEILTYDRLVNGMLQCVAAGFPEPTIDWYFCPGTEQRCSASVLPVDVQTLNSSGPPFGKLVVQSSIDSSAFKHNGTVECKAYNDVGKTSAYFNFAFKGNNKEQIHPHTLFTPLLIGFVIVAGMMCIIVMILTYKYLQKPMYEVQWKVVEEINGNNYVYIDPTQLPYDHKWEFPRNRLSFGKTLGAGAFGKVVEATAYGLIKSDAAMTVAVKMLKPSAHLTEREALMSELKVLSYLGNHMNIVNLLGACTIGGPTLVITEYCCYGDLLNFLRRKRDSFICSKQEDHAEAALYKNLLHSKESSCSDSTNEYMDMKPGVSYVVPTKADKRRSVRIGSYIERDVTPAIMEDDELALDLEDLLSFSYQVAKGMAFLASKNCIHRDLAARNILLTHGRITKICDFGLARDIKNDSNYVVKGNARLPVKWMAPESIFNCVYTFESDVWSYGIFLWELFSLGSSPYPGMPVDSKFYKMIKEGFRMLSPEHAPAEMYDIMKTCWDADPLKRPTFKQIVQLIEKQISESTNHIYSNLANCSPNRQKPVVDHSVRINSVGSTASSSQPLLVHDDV

`COc1cc2nccc(Oc3ccc4c(C(N)=O)cccc4c3)c2cc1OC` gave a Stability (Liver microsomes [1]) of 36 pmol/mg/h, a Cmax [2] of 0.05 µM and a Stability (Liver microsomes [3]) of 39 pmol/mg/h. The MRT [4] was 2.3 h, the inhibition in vivo at 6 mg/kg (Calu-6 (Homo sapiens)) was 52% and the half-life [5] was 5.6 h. For the same molecule, the inhibition in vivo at 30 mg/kg (HT-29) was 94%, the bioavailability [6] was 73% and the Activity [7] was “Active”. It also gave a Cmax [8] of 0.464 µg/mL and a Tmax [9] of 0.25 h.
